APJ agonist – agonists of human APJ apelin receptor | AID 2520 | 330,000 tested, 0.11% active | CHO-K1 APJ PathHunter beta-arrestin, luminescence; 0% DMSO wells, 100% apelin | activation, % at 20 µM | P35414;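 active = activation more than six SD over the plate average, tested at 20 µM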
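Assay system: CHO-K1 cells stably expressing ProLink-tagged human APJ and arrestin–beta-gal acceptor. Compound dosing: 20 µM single point, 1% DMSO. Times: 16-18 h seeding, 90 min dark compound exposure, 60 min detection. Detection: beta-gal luminescence. Evaluation: APJ–arrestin association signal. Controls: negative DMSO alone, positive Apelin-13 at 10 nM.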
APJ antagonist – antagonists of human APJ apelin receptor; CHO-K1 APJ beta-arrestin complementation, luminescence; inhibition, % at 20 µM; 330,000 tested, 0.32% active; P35414;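 active = inhibition above about 40% at 20 µM, limit read from the data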;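 also: cells challenged with 10 nM apelin-13 agonist together with compound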
B2AR ag – human beta-2 adrenergic receptor agonism by FAP. Am2.2-beta2AR cells, FAP receptor internalization, flow cytometry. response, % (concentration not given with the values). 340,000 tested, 0.43% active;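 active = response above a set limit, near 3 SD of response in nonfluorescent compounds, cut at about 42% in these data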
CXCR6 inh – CXCR6 (human) receptor inhibition; inhibition, % at 20 µM; 360,000 tested, 0.36% active; AID 602244; CHO-K1 PathHunter CXCR6 beta-arrestin, luminescence; in the data active = inhibition above about 34%, passing the limit was not always enough;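 also: antagonist mode with CXCL16 agonist at 10 nM final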
Target sequence (O00574 whole entry, looked up): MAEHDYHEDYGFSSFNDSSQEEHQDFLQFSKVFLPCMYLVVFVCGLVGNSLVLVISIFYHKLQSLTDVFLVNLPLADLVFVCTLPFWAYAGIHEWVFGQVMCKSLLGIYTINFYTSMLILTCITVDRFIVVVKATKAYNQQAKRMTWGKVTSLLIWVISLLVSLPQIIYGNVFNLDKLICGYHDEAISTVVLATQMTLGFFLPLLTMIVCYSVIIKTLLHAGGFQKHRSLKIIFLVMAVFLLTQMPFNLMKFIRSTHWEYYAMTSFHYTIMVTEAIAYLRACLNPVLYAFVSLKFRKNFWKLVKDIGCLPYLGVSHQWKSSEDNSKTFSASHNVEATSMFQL
CCR6 antagonist – blocks CCL20-driven beta-arrestin recruitment at human CCR6. P51684. CHO-K1 CCR6 PathHunter beta-arrestin, luminescence, CCL20-stimulated. inhibition, % at 20 µM. 340,000 tested, 0.49% active. AID 493098;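 active = compounds whose inhibition of the agonist-driven luminescence signal at 20 µM reaches about 50%, limit read from the data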;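 also: cells stimulated with CCL20 at 14 nM final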
Target sequence (P51684 whole entry, looked up): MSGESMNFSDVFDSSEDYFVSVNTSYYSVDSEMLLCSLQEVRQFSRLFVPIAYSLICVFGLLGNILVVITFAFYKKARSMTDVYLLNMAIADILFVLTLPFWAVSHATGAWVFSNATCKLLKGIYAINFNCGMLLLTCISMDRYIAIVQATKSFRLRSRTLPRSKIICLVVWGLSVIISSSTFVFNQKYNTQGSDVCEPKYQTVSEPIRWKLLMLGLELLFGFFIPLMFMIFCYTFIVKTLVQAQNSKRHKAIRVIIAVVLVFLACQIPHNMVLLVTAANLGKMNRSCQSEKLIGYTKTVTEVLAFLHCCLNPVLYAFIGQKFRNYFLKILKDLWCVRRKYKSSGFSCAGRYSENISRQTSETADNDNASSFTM
PfGluPho inh – PfG6PD (Plasmodium falciparum) enzyme inhibition | 350,000 tested, 0.78% active | PfGluPho enzyme, NADPH resazurin-diaphorase fluorescence | inhibition, % at 20 µM;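 active = inhibition reaching at least a set limit at 20 µM in the primary screen, cut at about 59% in these data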
Large screens that a line does not name were inactive. In the library only some 1.7% were active in any assay of this set; here they are far more common.

Cc1nc2scc(-c3ccccc3)c2c(=O)n1N	none
CCOC(=O)N1CCC(Nc2ncnc3c2cnn3-c2ccccc2)CC1	none
CCOC(=O)C1CCN(S(=O)(=O)c2c(Cl)ccc3nonc23)CC1	B2AR ag 79 (no result: CCR6 antagonist, PfGluPho inh)
CC(=O)N(C1CC(C)C(C#N)(C#N)C1(C#N)C#N)N(C)C (stereo unspecified)	CCR6 antagonist 78
COc1ccc(N2C(=O)CC(Sc3nnnn3-c3ccc(F)cc3)C2=O)cc1 (stereo unspecified)	CXCR6 inh 102, CCR6 antagonist 96
CCSc1nc2ccccc2n1C(=O)/C=C/c1ccc(OC)c(OC)c1	B2AR ag 42
COc1ccc(-c2sc(Nc3ccccc3)n[n+]2-c2ccccc2)cc1Br	none
O=C(NCc1ccc(Cl)cc1)C1CCC(=O)N(C2CC2)C1 (stereo unspecified)	none
O=Nc1c(-c2c(O)[nH]c3cc(Br)ccc23)[nH]c2ccccc12	B2AR ag 43.2, CXCR6 inh 60.6, CCR6 antagonist 74.5
COc1ccc(C/C(C)=N/NC(=S)Nc2ccc(Cl)cc2)cc1	B2AR ag 57.6
O=C(O)c1cc(O)c2c(c1)C(=O)c1cccc(O)c1C2=O	CXCR6 inh 48.4, CCR6 antagonist 78.9
CCN1C(=O)[C@H]2[C@@H](c3ccc(OC)cc3)N[C@]3(CCCN(Cc4ccc(C(F)(F)F)cc4)C3=O)[C@H]2C1=O	none (no result: APJ agonist, APJ antagonist, B2AR ag, CCR6 antagonist)
CC(CCN1C(N(C)C)=NC[C@@H]1C)c1ccccc1 (stereo partly specified)	none
Cc1ccc(C)c(S(=O)(=O)Nc2ccc(O)c(Sc3ncn[nH]3)c2)c1	none
CCOc1ccc(/C=C2\SC(N3CCc4ccccc4C3)=NC2=O)cc1	B2AR ag 67.7
O=C(CO/N=C/c1ccccc1O)N1CCc2ccccc21	B2AR ag 72
O=C(Cc1ccccc1)NCC(=O)OCC(=O)c1ccc(F)cc1	none
Cc1cc(C)nc(SCc2cc(=O)c(OC(=O)c3ccc(Cl)c([N+](=O)[O-])c3)co2)n1	APJ antagonist 58
COc1ccc2cc3cc(C(=O)N4CCN(c5ccccn5)CC4)oc3nc2c1	none
CC(C)N1C(=O)CCC1C(=O)NCc1ccc(F)cc1Cl (stereo unspecified)	none
CN1CCN(C2=C(Cl)C(=O)C(c3cnc(N4CCCCC4)s3)=C(Cl)C2=O)CC1	CCR6 antagonist 74.2, PfGluPho inh 91.1
Cc1c(N=C2C=CC(=O)c3ccccc32)c(=O)n(-c2ccccc2)n1C	B2AR ag 44, CCR6 antagonist 75, PfGluPho inh 86 (no result: APJ agonist, APJ antagonist)
COc1ccc(CCNc2nc(-c3cccnc3)nc3ccccc23)cc1OC	none
COc1ccc(/C=c2\sc3nc(=O)c(C)nn3c2=O)c(OC)c1	CCR6 antagonist 82.7
O=C1c2ccccc2C(=O)N1OS(=O)(=O)c1ccc(F)cc1	CXCR6 inh 58, CCR6 antagonist 70 (no result: APJ agonist, APJ antagonist)
Cc1cc(C)nc(SCCN(C)C)n1	none
O=C(C=Cc1cccc(O)c1)c1ccccc1O	B2AR ag 56 (no result: APJ agonist, APJ antagonist)
COC(=O)C1=C(C(=O)OC)SC(=C2C(=S)C(C)(C)N(C(=O)C3CC3)c3ccccc32)S1	CCR6 antagonist 52.4
Cc1cc(C)c(C#N)c(SCC(=O)Nc2c(C)n(C)n(-c3ccccc3)c2=O)n1	none
CC(C)(C)c1nn(-c2ccccc2)c2[nH]c(=O)c(C=O)cc12	B2AR ag 55
COC(=O)C1=C(C)N(CCc2cc(OC)c(OC)c(OC)c2)C(=O)N[C@H]1c1ccccc1	none
CCc1nc2c(OCc3c(C)noc3C)cccn2c1N(C)C(=O)C(C)C	none (no result: APJ agonist, APJ antagonist, B2AR ag, CCR6 antagonist, PfGluPho inh)
CCOc1ccc(-c2nn(-c3ccccc3)cc2/C=C2\SC(N)=NC2=O)cc1C	B2AR ag 58.6
CN1C(=O)CC(Nc2cccc3cccc(N)c23)C1=O (stereo unspecified)	PfGluPho inh 63.8
CCOc1ccc(N=C2C(=O)N(CN3CCOCC3)c3ccccc32)cc1	CCR6 antagonist 59.1
COc1cccc(CNC(=O)C2CCN(S(=O)(=O)c3ccc4c(c3)C(C)(C)C(=O)N4C)CC2)c1	none (no result: APJ agonist, APJ antagonist, B2AR ag, CCR6 antagonist, PfGluPho inh)
CC(C)(OC(=O)c1ccc(F)cc1)c1cc2ccccc2c(=O)o1	none
Cc1cn([C@H]2C[C@H](O)[C@@H](/C=C/C(=O)NCCc3ccc4ccccc4c3)O2)c(=O)[nH]c1=O	none (no result: APJ agonist, APJ antagonist, B2AR ag, CCR6 antagonist, PfGluPho inh)
CCN1CCN(c2ccc(S(=O)(=O)N3CCCCC3)cc2NC(=O)COc2cc(C)ccc2Cl)CC1	none
N#CC1(NC(=O)COc2ccc(C(N)=O)cc2)CCCC1	none
COCc1ccc(C(=O)N2CCCC(N(C)CCc3ccccc3)C2)s1 (stereo unspecified)	none (no result: APJ agonist, APJ antagonist, B2AR ag, CCR6 antagonist)
Cc1oc2c(c1C(=O)NCc1cccnc1)C(=O)c1ccccc1C2=O	PfGluPho inh 103.4 (no result: B2AR ag, CXCR6 inh)
O=C(COC(=O)CCSc1ccccc1)Nc1ccccc1	none
CC(=O)c1c(C)[nH]c(C(=O)COC(=O)Cc2ccccc2F)c1C	B2AR ag 58.7
COc1ccc(NC(=O)Nc2ccc(O)c3ccccc23)cc1	PfGluPho inh 72 (no result: CXCR6 inh)
CC(=O)OCCCNc1cc(Sc2ccc(Cl)cc2)c2nonc2c1[N+](=O)[O-]	B2AR ag 50, CXCR6 inh 92, CCR6 antagonist 104 (no result: APJ agonist, APJ antagonist)
COc1cc(/C=C/C(=O)N2C(=O)c3cccc(N)c3C2=O)cc(OC)c1OC	none
CCOc1ccc(S(=O)(=O)N2CCCCC2)cc1NC(=O)Cc1cc(OC)c(OC)c(OC)c1	none (no result: APJ agonist, APJ antagonist, B2AR ag, CCR6 antagonist)
O=C(NC(=S)Nc1ccccc1Cl)c1cncc(Br)c1	CCR6 antagonist 51.8
NS(=O)(=O)c1ccc(CCNC(=O)c2ccc(C#CC3(O)CCCCC3)cc2)cc1	none
CNC(=O)/C(C#N)=C/c1c(N(Cc2ccccc2)Cc2ccccc2)nc2c(C)cccn2c1=O	B2AR ag 60.5 (no result: APJ agonist, APJ antagonist)
Cc1cc(C)c(C)c(S(=O)(=O)ON2C(=O)c3ccccc3C2=O)c1C	CCR6 antagonist 76
O=C(NCc1ccc(F)cc1)c1cc(C2CCCN(C(=O)c3ccc4ccccc4c3)C2)on1 (stereo unspecified)	none (no result: APJ agonist, APJ antagonist, B2AR ag, CCR6 antagonist, PfGluPho inh)
CC(NNC(=S)N1CCN(c2ccccn2)CC1)c1nccc2ccccc12 (stereo unspecified)	CCR6 antagonist 64.2 (no result: APJ agonist, APJ antagonist)
C/C(=N\NC(=S)NCc1ccccc1)c1ccc(C(C)(C)C)cc1	CCR6 antagonist 62.5
Nc1nc(-c2ccccc2)c(N=Nc2cccc3ccccc23)s1	CXCR6 inh 42.8, CCR6 antagonist 54.6
CCOC(=O)CSc1nc2c(sc(=S)n2-c2ccccc2)c(=O)n1-c1ccc(OC)cc1OC	PfGluPho inh 65.1
Cc1ccc2c(c1)c(C1=c3ccccc3=NC1=O)c(O)n2C	CCR6 antagonist 50.8
O=C(CCc1nnc(Cc2c[nH]c3ccccc23)o1)NC(C1CC1)C1CC1	none
Cc1ccccc1-c1nc(-c2ccc(NC(=O)c3cccs3)cc2)no1	none
O=C(NNC(=O)c1ccncc1)Nc1ccc(Cl)cc1	none (no result: APJ agonist, APJ antagonist)
COc1cccc(/C=N/N2CCN(c3ccncc3S(=O)(=O)N3CCCCC3)CC2)c1	B2AR ag 75
Cc1ccc(S(=O)(=O)c2nc(NN(C)C)sc2Cl)cc1	none

Assay outcomes: PubChem BioAssay, several laboratories
